Measurements as given in ChEMBL document CHEMBL4428101, “The Oncolytic Efficacy and in Vivo Pharmacokinetics of [2-(4-Chlorophenyl)quinolin-4-yl](piperidine-2-yl)methanol (Vacquinol-1) Are Governed by Distinct Stereochemical Features” (J Med Chem, 2016).
Values belong to the molecule of their own block, whether it stands above or below them. Activity calls are given as the source filed them. No cut-off for these calls is given here.

How the values were obtained:
[1] = Cytotoxicity against patient-derived U3013MG cells assessed as reduction in cell viability after 48 hrs by Celltiter-Glo reagent based assay; type: functional; details: Homo sapiens
[2] = Cytotoxicity against patient-derived U3013MG cells assessed as reduction in cell viability by Celltiter-Glo reagent based assay; type: functional; details: Homo sapiens
U3013MG [3] = experiment: Cytotoxicity against patient-derived U3013MG cells assessed as induction of catastrophic vacuolization at 5 uM after 4 to 8 hrs by light microscopy; type: functional, cell-based; details: Homo sapiens
Outline: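 U3013 glioblastoma cells in 384-well plates were examined by light microscopy at 4 h intervals for large lucent intracellular vacuoles, with bright-field imaging at 37 °C, 5% CO2.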

[4] = Cmax in NMRI mouse brain at 2 mg/kg, iv administered as single dose measured after 144 hrs by UPLC-MS/MS analysis; type: ADME, organism-based; set-up: dose 2 mg/kg, route intravenous
Outline: (§1)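 Single dose to male NMRI mice, i.v. tail vein under light isoflurane or p.o. gavage without anesthesia. Blood by orbital plexus into EDTA, plasma by centrifugation at +4 °C; brains homogenized in 4 mL PBS (pH 7.4) per g. Sampled 15 min to 144 h, n = 3 per time point. UPLC-MS/MS with internal standard; noncompartmental analysis of composite mean profiles using nominal times and doses.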

[5] = Cmax in NMRI mouse brain at 20 mg/kg, po administered as single dose through gavage measured after 144 hrs by UPLC-MS/MS analysis; type: ADME, organism-based; set-up: dose 20 mg/kg, route oral; outline: as §1
[6] = AUClast in NMRI mouse brain at 2 mg/kg, iv administered as single dose measured after 144 hrs by UPLC-MS/MS analysis; type: ADME, organism-based; set-up: dose 2 mg/kg, time < 144 hr, route intravenous; outline: as §1
[7] = AUClast in NMRI mouse brain at 20 mg/kg, po administered as single dose through gavage measured after 144 hrs by UPLC-MS/MS analysis; type: ADME, organism-based; set-up: dose 20 mg/kg, time < 144 hr, route oral; outline: as §1
[8] = Tlast in NMRI mouse brain at 2 mg/kg, iv administered as single dose by UPLC-MS/MS analysis; type: ADME, organism-based; details: in vivo; outline: as §1
[9] = Tlast in NMRI mouse brain at 20 mg/kg, po administered as single dose through gavage by UPLC-MS/MS analysis; type: ADME, organism-based; details: in vivo; outline: as §1
[10] = Half life in NMRI mouse brain at 2 mg/kg, iv administered as single dose by UPLC-MS/MS analysis; type: ADME, organism-based; outline: as §1
[11] = Half life in NMRI mouse brain at 20 mg/kg, po administered as single dose through gavage by UPLC-MS/MS analysis; type: ADME, organism-based; outline: as §1
[12] = Oral bioavailability in NMRI mouse brain at 20 mg/kg administered as single dose through gavage measured after 144 hrs by UPLC-MS/MS analysis; type: ADME, organism-based; outline: as §1
[13] = AUClast in NMRI mouse plasma at 2 mg/kg, iv administered as single dose measured up to 144 hrs post dose by UPLC-MS/MS analysis; type: ADME, organism-based; set-up: time < 144 hr, dose 2 mg/kg, route intravenous; outline: as §1
[14] = AUClast in NMRI mouse plasma at 20 mg/kg, po administered as single dose through gavage measured up to 144 hrs post dose by UPLC-MS/MS analysis; type: ADME, organism-based; set-up: dose 20 mg/kg, time < 144 hr, route oral; outline: as §1
[15] = Tlast in NMRI mouse plasma at 2 mg/kg, iv administered as single dose by UPLC-MS/MS analysis; type: ADME, organism-based; details: in vivo; outline: as §1
[16] = Tlast in NMRI mouse plasma at 20 mg/kg, po administered as single dose through gavage by UPLC-MS/MS analysis; type: ADME, organism-based; details: in vivo; outline: as §1
[17] = Half life in NMRI mouse plasma at 2 mg/kg, iv administered as single dose by UPLC-MS/MS analysis; type: ADME, organism-based; outline: as §1
[18] = Half life in NMRI mouse plasma at 20 mg/kg, po administered as single dose through gavage by UPLC-MS/MS analysis; type: ADME, organism-based; outline: as §1
[19] = Toxicity in NMRI mouse assessed as drug tolerance at 2 mg/kg, iv administered as single dose up to 144 hrs; type: organism-based; details: in vivo
[20] = Toxicity in NMRI mouse assessed as drug tolerance at 20 mg/kg, po administered as single dose through gavage up to 144 hrs; type: organism-based; details: in vivo
[21] = CNS toxicity in NMRI mouse at 2 mg/kg, iv administered as single dose up to 144 hrs; type: organism-based; details: in vivo
[22] = CNS toxicity in NMRI mouse at 20 mg/kg, po administered as single dose through gavage up to 144 hrs; type: organism-based; details: in vivo
[23] = Systemic toxicity in NMRI mouse at 2 mg/kg, iv administered as single dose up to 144 hrs; type: organism-based; details: in vivo
[24] = Systemic toxicity in NMRI mouse at 20 mg/kg, po administered as single dose through gavage up to 144 hrs; type: organism-based; details: in vivo
[25] = Fraction unbound in NMRI mouse plasma at 5 uM by LC-MS based equilibrium dialysis method; type: ADME, cell-free
Outline: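 Equilibrium dialysis across a semipermeable membrane, 100% mouse plasma against pH 7.4 buffer, 5 μM compound at 0.5% final DMSO, 37 °C. Both sides sampled after equilibration. Duplicate incubations, reported as averages.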

[26] = Ratio of drug level in NMRI mouse brain to plasma at 2 mg/kg, iv or 20 mg/kg, po administered as single dose through gavage measured up to 144 hrs post dose by UPLC-MS/MS analysis; type: ADME, organism-based; details: brain and plasma, read-out: BPR; outline: as §1
[27] = Toxicity in 2 days post fertilized zebra fish embryo assessed as effect on larval development up to 50 uM; set-up: species or system Danio rerio; details: zebrafish, 48 h
Outline: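 Zebrafish embryos were exposed to rising concentrations up to 50 μM or to vehicle, and larval development was scored visually at 2 days post-fertilization.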

U3013MG [28] = experiment: Antitumor activity against GFP-labeled human U3013MG cells orthotopically xenografted in 2 days post fertilized zebra fish embryo assessed as reduction in tumor cells at 30 uM measured 6 days post transplantation by fluorescence assay; type: functional, cell-based
Outline: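 U3013 cells labeled with Cell Tracker Green; about 3000 cells injected into the brain ventricle of 2 dpf Mitfa-morpholino larvae. Three embryos per well in 200 μL egg water holding compound or 0.1% DMSO, renewed every 6 h. Imaged 6 days post-transplantation; tumor burden from GFP fluorescence intensity and counts of larvae with grafted cells.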

[29] = Toxicity in 2 days post fertilized zebra fish embryo orthotopically xenografted with GFP-labeled human U3013MG cells assessed as larval development defect at 30 uM; set-up: species or system Danio rerio; details: zebrafish, 48 h

SMILES: O[C@H](c1cc(-c2ccc(C(F)(F)F)nc2)nc2ccccc12)[C@@H]1CCCCN1 (relative stereo)
IC50 [1]: 38 µM

SMILES: OC(c1cc(-c2ccc[nH]2)nc2ccccc12)C1CCCCN1 (stereo not given)
IC50 [1]: > 50 µM

SMILES: OC(c1cc(-c2ccc(Cl)cc2)nc2ccccc12)C1CCCCN1 (stereo not given)
IC50 [2]: 3.14 µM

SMILES: OC(c1cc(-c2ccsc2)nc2ccccc12)C1CCCCN1 (stereo not given)
IC50 [1]: 26.5 µM

SMILES: Cc1noc(C)c1-c1cc(C(O)C2CCCCN2)c2ccccc2n1 (stereo not given)
IC50 [1]: > 50 µM

SMILES: OC(c1cc(-c2ccncc2)nc2ccccc12)C1CCCCN1 (stereo not given)
IC50 [1]: > 50 µM

SMILES: CCCN(CCC)C(=O)c1ccc(-c2cc([C@@H](O)[C@@H]3CCCCN3)c3ccccc3n2)cc1 (relative stereo)
IC50 [1]: 35.4 µM

SMILES: O[C@H](c1cc(-c2ccc(Cl)cc2)nc2ccccc12)[C@H]1CCCCN1 (single isomer, unassigned)
IC50 [1]: 10.5 µM
Activity (U3013MG [3]): inactive

SMILES: OC(c1cc(-c2cncnc2)nc2ccccc12)C1CCCCN1 (stereo not given)
IC50 [1]: > 50 µM

SMILES: O[C@@H](c1cc(-c2ccc(Cl)cc2)nc2ccccc12)[C@@H]1CCCCN1 (single isomer, unassigned)
IC50 [1]: 9.91 µM
Activity (U3013MG [3]): inactive

Cmax [4]: 777 ng/mL
Cmax [5]: 1490 ng/mL
AUC(0-t) at 144 h [6]: 12.2 µg·h/mL
AUC(0-t) at 144 h [7]: 157 µg·h/mL
Tlast [8]: 144 h
Tlast [9]: 144 h
half-life [10]: 67 h
half-life [11]: 96 h
bioavailability [12]: 89%
AUC(0-t) at 144 h [13]: 14.1 µg·h/mL
AUC(0-t) at 144 h [14]: 183 µg·h/mL
Tlast [15]: 144 h
Tlast [16]: 144 h
half-life [17]: 48 h
half-life [18]: 69 h
fraction unbound at 5 µM [25]: 0.0059
SMILES: O[C@@H](c1cc(-c2ccc(Cl)cc2)nc2ccccc12)[C@H]1CCCCN1
IC50 [1]: 3.46 µM
Activity [19]: Non-Toxic
Activity [20]: Non-Toxic
Activity [21]: Non-Toxic
Activity [22]: Non-Toxic
Activity [23]: Non-Toxic
Activity [24]: Non-Toxic

SMILES: Cc1ccc(-c2cc(C(O)C3CCCCN3)c3ccccc3n2)o1 (stereo not given)
IC50 [1]: > 50 µM

SMILES: Cc1ccc(-c2cc([C@@H](O)[C@@H]3CCCCN3)c3ccccc3n2)cc1C#N (relative stereo)
IC50 [1]: 32.1 µM

Cmax [4]: 1970 ng/mL
Cmax [5]: 4840 ng/mL
AUC(0-t) at 144 h [6]: 53.1 µg·h/mL
AUC(0-t) at 144 h [7]: 400 µg·h/mL
Tlast [8]: 144 h
Tlast [9]: 144 h
half-life [10]: 72 h
half-life [11]: 65 h
bioavailability [12]: 75.2%
AUC(0-t) at 144 h [13]: 62 µg·h/mL
AUC(0-t) at 144 h [14]: 246 µg·h/mL
Tlast [15]: 144 h
Tlast [16]: 144 h
half-life [18]: 81 h
fraction unbound at 5 µM [25]: 0.0137
Kp at 144 h [26]: 2
SMILES: O[C@H](c1cc(-c2ccc(Cl)cc2)nc2ccccc12)[C@@H]1CCCCN1
IC50 [1]: 3.79 µM
Activity (U3013MG [3]): Active
Activity [19]: Non-Toxic
Activity [20]: Non-Toxic
Activity [21]: Non-Toxic
Activity [22]: Non-Toxic
Activity [23]: Non-Toxic
Activity [24]: Non-Toxic
Activity [27]: Non-Toxic
Activity (U3013MG [28]): Active
Activity [29]: Non-Toxic

SMILES: O[C@H](c1cc(-c2ccc(C(F)(F)F)cc2)nc2ccccc12)[C@@H]1CCCCN1 (relative stereo)
IC50 [1]: 13.5 µM
